Rows were chosen to be rich in hits. Some 2.1% of all compounds tested hit in one or more screens of this group.
Shn3 3UTR inh: reduces Shn3 3'UTR luciferase signal in osteoblasts; Clone20 osteoblast Shn3 3'UTR firefly luciferase, 24 h; inhibition, % at 12.5 µM; 360,000 compounds, 0.52% hits; AID 588674;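 active = mean inhibition of at least 75% with every replicate also reaching 75%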;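 also: 0% = median of neutral control wells and 100% = pilot-screen positive control compound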
LMP1 NFkB inh: Epstein-Barr LMP1 NF-kappaB reporter inhibition | LMP1-induced NF-kappaB luciferase reporter cells, luminescence | inhibition, % at 12.5 µM | 350,000 compounds, 0.69% hits | AID 504558; in the data active = inhibition above about 41%;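 also: 0% = neutral control wells and 100% = reference inhibitor control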
FN deposit inh: fibronectin deposition inhibition | AH1F fibroblasts, Alexa488-fibronectin deposition fluorescence, overnight | 350,000 compounds, 0.086% hits | inhibition, % at 12.6 µM;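 active = mean inhibition across replicates of 30% or more, regardless of how many single replicates reach that level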;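 also: positive control wells lacked labelled fibronectin entirely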
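Assay system: AH1F fibroblasts / Quantity: 10000 cells per well / Medium: DMEM plus 2% serum, read in PBS / Reagent: labelled fibronectin 24 nM / Dosing: single dose, pinned / Times: 1 h cell attachment, overnight exposure to compound and label / Signal: fluorescence, ex 485 nm, em 525 nm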
PAX8 reporter: lowers PAX8-driven luciferase in RMG-I cells | RMG-I TPO-luciferase reporter, SteadyGlo, 24 h | inhibition, % at 12.6 µM | 360,000 compounds, 1.2% hits;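 active = mean replicate inhibition at least 60% with every replicate also reaching 60%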;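 also: luciferase light reporting Pax8 driven TPO promoter activity; plate controls were median of neutral control wells for no effect and mitoxantrone controls for full effect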
EWS-Fli block: blocks EWS/Fli oncoprotein-driven transcription; A673 NR0B1-luciferase reporter, viability-normalised; inhibition, % at 12.6 µM; 350,000 compounds, 0.67% hits; AID 651661;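 active = mean inhibition of at least 50% after viability correction, with every replicate also passing that limit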;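 also: firefly luciferase signal divided by Alamar Blue viability fluorescence both relative to DMSO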
aSyn 5UTR inh: MLPCN primary screen, SNCA 5' untranslated region. alpha-synuclein 5'UTR reporter, inhibitor activity. inhibition, % (tested at 7.5 µM). 300,000 compounds, 0.82% hits; in the data active = inhibition above about 60%;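 also: H4 neuroglioblastoma cells stably carrying SNCA 5'UTR luciferase fusion; 0% = DMSO wells and 100% = positive control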
* = called active by the depositor; u = inconclusive; x = no result shown; ! = repeats disagree.

SMILES | Shn3 3UTR inh | LMP1 NFkB inh | FN deposit inh | PAX8 reporter | EWS-Fli block | aSyn 5UTR inh
Oc1ccc(Nc2ccnc3cc(Cl)ccc23)cc1 | 17 | 12 | 2 | -5 | -1 | -5
Cc1ccnc(N/C=C(/NC(=O)c2ccccc2)C(=O)N/N=C\c2ccc(F)cc2)n1 | 94* | 58* | x | x | x | 15
O=[N+]([O-])c1ccc(S(=O)(=O)c2cccc(C(F)(F)F)c2)nc1 | x | 76* | x | x | x | -9
CCCCCCCC[n+]1cccc(C(=O)N(CC)CC)c1 | -1 | -2 | 3 | 2 | 9 | 11
COc1ccc(-n2cnc3c(cnn3CCC#N)c2=N)cc1 | -7 | 85* | x | x | x | -19
CC1(C(=O)NCc2cccc(C(F)(F)F)c2)CCN1Cc1cc2ccccc2o1 (stereo unspecified) | -2 | x | -1 | 12 | 4 | x
Cc1noc(C)c1S(=O)(=O)N(C)C[C@H]1OCCCC[C@@H](C)Oc2ccc(NS(=O)(=O)c3ccc(F)cc3)cc2C(=O)N([C@@H](C)CO)C[C@H]1C | x | x | -1 | 32 | 9 | x
O=C(c1ccc2c(c1)OCO2)N1CC(=O)N2[C@H](C1)[C@H](c1ccc(C#CCC3CCCC3)cc1)[C@@H]2CO | x | x | x | 50 | 7 | x
Cc1ccc(O)c(-c2cc(C(=O)Nc3ccc(S(=O)(=O)N4CC(C)OC(C)C4)cc3)[nH]n2)c1 (stereo unspecified) | 63 | -9 | 0 | 22 | x | 16
C[C@H]1CN([C@@H](C)CO)C(=O)Cc2cc(NS(=O)(=O)c3ccc(F)cc3)ccc2O[C@@H]1CN(C)Cc1ccc(-c2ccccc2)cc1 | x | x | x | 17 | 2 | x
COc1cccc(-c2ccc3c(c2)[C@@H]2[C@@H](CCN2C(=O)NC2CCCC2)[C@@H](CO)N3C)c1 | x | x | 2 | 18 | -15 | x
C[C@H](CO)N1C[C@H](C)[C@H](CN(C)C(=O)c2cc(-c3ccccc3)on2)OCc2cn(nn2)CCCC1=O | x | x | 3 | 4 | 0 | x
CCN(CC)c1ccc(Nc2cc3n(c(=O)n2)CCc2cc(OC)c(OC)cc2-3)cc1 | 16 | 19 | 20 | -4 | -3 | 74*
Cc1ccc2nc(-c3ccc(NC(=O)CCS(=O)(=O)c4ccccc4)cc3)sc2c1 | 70 | 22 | -12 | 38 | 70* | 62*
CC(=O)Nc1ccc2c(c1)C(=O)N(C)C[C@@H](C)[C@H](CN(C)S(C)(=O)=O)O2 | x | x | 3 | x | x | x
COc1ccccc1CNC(=O)C[C@@H]1C[C@@H]2c3cc(NC(=O)Nc4ccccc4F)ccc3O[C@@H]2[C@@H](CO)O1 | x | x | x | -17 | -6 | x
CN(C)c1ccc2c(c1)[C@@H]1C[C@@H](CC(=O)NCc3ccc4c(c3)OCO4)O[C@@H](CO)[C@@H]1O2 | x | x | x | 10 | -4 | x
CCN(CC)C(=S)SCC(=O)c1ccccc1 | -47 | -38 | x | -205 | x | -165
COc1ccc(/C=N/n2cnc3c([nH]c4ccc(F)cc43)c2=O)cc1CN1CCCC1 | -8 | -12 | 7 | 11 | 57* | 17
C[C@@H]1CN([C@H](C)CO)C(=O)c2cc(NC(=O)C3CCCCC3)ccc2O[C@@H](C)CCCCO[C@H]1CN(C)Cc1ccncc1 | x | x | x | 8 | 2 | x
C[C@@H]1CN([C@@H](C)CO)C(=O)c2cc(NC(=O)Nc3cccc4ccccc34)ccc2O[C@@H]1CN(C)Cc1ccc2c(c1)OCO2 | x | x | x | 76* | 2 | x
C[C@H](CO)N1C[C@H](C)[C@@H](CN(C)Cc2ccncc2)Oc2ccc(NC(=O)Nc3ccc(C(F)(F)F)cc3)cc2CC1=O | x | x | x | 90* | x | x
N#CCSc1nccc(-c2cc(Cl)sc2Cl)n1 | -1 | -1 | x | x | x | 2
Cc1ccccc1OCC(=O)Nc1cccc(C(=O)O)c1 | 56 | 77* | 1 | 93* | 83* | 105*
Cc1noc(C)c1S(=O)(=O)Nc1ccc2c(c1)C(=O)N([C@H](C)CO)C[C@@H](C)[C@H](CN(C)Cc1ccc(C(F)(F)F)cc1)OCCCC[C@H](C)O2 | x | x | 3 | 72* | x | x
SMILES | Shn3 3UTR inh | LMP1 NFkB inh | FN deposit inh | PAX8 reporter | EWS-Fli block | aSyn 5UTR inh
CSc1ccccc1C(=O)Nc1nc2ccccc2[nH]1 | -59 | -16 | -3 | -95 | -84 | -133
OC[C@@H]1[C@H](c2ccc(Br)cc2)[C@H]2CNCCCCN12 | x | x | -5 | -4 | 6 | x
O=C(Nc1ncccc1O)c1cc2ccccc2o1 | -57 | 42* | 7 | 9 | 13 | -54
COc1ccc(S(=O)(=O)Nc2ccc3c(c2)C(=O)N([C@@H](C)CO)C[C@@H](C)[C@@H](CN(C)C(=O)Nc2ccc(C(F)(F)F)cc2)OCCCC[C@H](C)O3)cc1 | x | x | -2 | 9 | 2 | x
COc1ccc(CN2CCC(N(CCc3ccccc3)Cc3ccccc3)CC2)c(OC)c1 | 89* | 5 | 9 | 29 | 28 | 24
COc1cccc(-c2cc(=O)c3cc(NC(=O)c4ccc(N(C)C)cc4)ccc3[nH]2)c1 | x | x | x | x | x | 115*
CN(C)C(=O)c1cccc(-c2ccccc2[C@@H]2[C@H](C#N)N(C(=O)C3CC3)[C@H]2CO)c1 | x | x | 0 | -22 | 4 | x
CC(CN1CCCCC1)OC(=O)c1ccc2c(c1)OCO2 (stereo unspecified) | -15 | 43* | x | x | x | -13
CCNC(=O)C[C@@H]1CC[C@H]2[C@H](COc3ccc(NC(=O)Cc4ccccc4)cc3C(=O)N2C)O1 | x | x | -11 | 15 | 5 | x
COc1ccc(CC2(CO)CCN(CC3=Cc4cc(Cl)ccc4OC3)CC2)cc1 | 90* | 11 | -4 | 19 | 31 | -1
C[C@@H]1CCCCO[C@@H](CN(C)S(=O)(=O)c2cccs2)[C@H](C)CN([C@@H](C)CO)C(=O)c2cc(NC(=O)Nc3ccc(C(F)(F)F)cc3)ccc2O1 | x | x | x | 65* | -6 | x
O=C(Nc1ccccn1)c1cc2ccccc2o1 | -22 | 46* | x | x | x | 42
Cc1ccc(S(=O)(=O)CC2CSc3nc4ccccc4n32)cc1 (stereo unspecified) | 90* | 21 | x | x | 2 | -13
COc1ccc(CN(C)C[C@H]2OCCCC[C@H](C)Oc3ccc(NS(=O)(=O)c4ccc(OC)cc4)cc3C(=O)N([C@H](C)CO)C[C@@H]2C)cc1 | x | x | 5 | -4 | 78* | x
O=C(C[C@H]1C[C@H]2c3cc(NC(=O)NC4CCCCC4)ccc3O[C@H]2[C@@H](CO)O1)NC1CCCCC1 | x | x | -11 | -26 | -8 | x
COc1ccc(C(=O)N[C@H](C(=O)Nc2nc3ccccc3[nH]2)C(C)C)cc1 | -24 | 10 | -2 | -1 | u | 106*
Nc1ncnc(N)c1N=Nc1ccccc1 | 72 | 2 | 12 | -10 | -6 | 112*
CCCc1cc(-c2[nH]ncc2-c2ccc3c(c2)OCCCO3)c(O)cc1OC | x | x | 1 | 8 | x | x
Cc1ccc(CSc2nnc(SCC(=O)N/N=C/C=C/c3ccco3)s2)cc1 | -7 | -1 | -4 | -19 | x | 52
Cc1ccc(S(=O)(=O)c2ncccc2N)cc1 | -14 | 12 | 11 | 7 | -16 | 6
COc1ccc2c3c(n(C)c2c1)[C@@H](CO)NCC31CN(C(=O)Nc2ccccc2F)C1 | x | x | -4 | x | 14 | x
